Test results from ChEMBL document CHEMBL1143528, “Kinesin spindle protein (KSP) inhibitors. Part 1: The discovery of 3,5-diaryl-4,5-dihydropyrazoles as potent and selective inhibitors of the mitotic kinesin KSP” (Bioorg Med Chem Lett, 2005).

The compounds below were run against T1, Caspase-3 (Homo sapiens, UniProt P42574) (assay: Inhibitory concentration towards caspase-3 induction in human A2780 ovarian carcinoma cells).
T1 sequence (P42574 whole entry): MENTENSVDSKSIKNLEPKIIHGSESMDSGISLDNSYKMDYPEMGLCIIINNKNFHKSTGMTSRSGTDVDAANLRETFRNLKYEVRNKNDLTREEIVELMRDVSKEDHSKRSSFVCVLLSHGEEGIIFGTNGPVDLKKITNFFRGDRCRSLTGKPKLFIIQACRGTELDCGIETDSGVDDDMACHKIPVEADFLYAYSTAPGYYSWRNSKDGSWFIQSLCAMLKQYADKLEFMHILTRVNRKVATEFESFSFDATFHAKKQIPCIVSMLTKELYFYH
Type: functional, cell-based
Summary of the method: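 A2780 human ovarian carcinoma cells were treated with compound. Caspase-3 activation, used as an apoptosis marker, was then measured in cell lysates with a fluorescent kit that reads release of the AFC fluorophore from DEVD-AFC substrate. The value is a concentration giving 50% of caspase-3 induction.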

Row | IC50 [µM] | Compound
1 | 0.015 | CC(=O)N1N=C(c2cc(F)ccc2F)C[C@H]1c1cccc(O)c1

These compounds were tested against T2, Kinesin-like protein KIF11 (Homo sapiens, UniProt P52732) (assay: In vitro inhibitory concentration towards kinesin spindle protein activity of ATP hydrolysis in the presence of microtubules measured by ATPase assay (n=3)).
T2 sequence (P52732 whole entry): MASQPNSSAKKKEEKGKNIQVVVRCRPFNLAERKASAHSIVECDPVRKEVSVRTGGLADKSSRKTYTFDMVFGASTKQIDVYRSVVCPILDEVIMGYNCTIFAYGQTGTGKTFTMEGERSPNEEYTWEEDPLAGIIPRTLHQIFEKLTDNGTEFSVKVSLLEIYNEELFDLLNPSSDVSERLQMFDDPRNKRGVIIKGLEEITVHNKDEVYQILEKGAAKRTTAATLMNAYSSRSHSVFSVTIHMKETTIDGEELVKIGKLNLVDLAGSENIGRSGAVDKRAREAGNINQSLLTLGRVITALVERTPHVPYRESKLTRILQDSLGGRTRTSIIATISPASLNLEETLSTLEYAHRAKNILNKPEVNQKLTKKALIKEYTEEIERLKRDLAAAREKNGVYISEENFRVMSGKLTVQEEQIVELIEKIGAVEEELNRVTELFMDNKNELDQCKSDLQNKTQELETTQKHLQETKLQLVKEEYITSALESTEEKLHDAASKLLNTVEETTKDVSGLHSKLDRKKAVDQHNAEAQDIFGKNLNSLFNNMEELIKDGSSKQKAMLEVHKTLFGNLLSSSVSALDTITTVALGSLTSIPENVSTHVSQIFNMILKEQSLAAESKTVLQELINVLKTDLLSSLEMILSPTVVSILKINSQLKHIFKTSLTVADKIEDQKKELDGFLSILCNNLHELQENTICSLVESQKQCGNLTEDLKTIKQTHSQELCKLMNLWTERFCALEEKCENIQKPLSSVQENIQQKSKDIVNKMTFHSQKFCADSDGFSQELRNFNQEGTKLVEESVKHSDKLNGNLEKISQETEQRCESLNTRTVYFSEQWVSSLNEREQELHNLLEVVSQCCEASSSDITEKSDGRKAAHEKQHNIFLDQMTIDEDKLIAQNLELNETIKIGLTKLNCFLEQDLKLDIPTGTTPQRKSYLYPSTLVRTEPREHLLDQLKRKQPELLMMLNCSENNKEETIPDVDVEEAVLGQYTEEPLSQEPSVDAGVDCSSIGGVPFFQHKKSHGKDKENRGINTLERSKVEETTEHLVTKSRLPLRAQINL

Row | IC50 [µM] | Compound
2 | 10.9 | CC(=O)N1N=C(c2c(F)cccc2F)CC1c1ccccc1 (configuration not stated)
3 | > 50 | CC(=O)N1N=C(c2ccccc2)CC1c1ccccc1 (configuration not stated)
4 | 3.1 | CNC(=O)N1N=C(c2cc(F)ccc2F)CC1c1ccccc1 (configuration not stated)
5 | 46.2 | CC(=O)N1N=C(c2ccccc2C)CC1c1ccccc1 (configuration not stated)
6 | 1.1 | CC(C)C(=O)N1N=C(c2ccccc2Cl)CC1c1cccc(O)c1 (configuration not stated)
7 | 0.25 | CC(=S)N1N=C(c2cc(F)ccc2F)CC1c1ccccc1 (configuration not stated)
8 | 0.026 | CC(=O)N1N=C(c2cc(F)ccc2F)C[C@H]1c1cccc(O)c1
9 | 1.8 | CC(=O)N1N=C(c2cc(F)ccc2F)CC1c1cccs1 (configuration not stated)
10 | 3.6 | CC(=O)N1N=C(c2ccccc2F)CC1c1ccccc1 (configuration not stated)
11 | 13.5 | O=C(c1ccccc1)N1N=C(c2ccccc2Cl)CC1c1cccc(O)c1 (configuration not stated)
12 | 3.6 | CC(=O)N1N=C(c2ccccc2Cl)CC1c1ccccc1 (configuration not stated)
13 | > 50 | CC(=O)N1N=C(c2ccc(Cl)cc2)CC1c1ccccc1 (configuration not stated)
14 | 0.051 | CC(=O)N1N=C(c2cc(F)ccc2F)CC1c1cccc(O)c1 (configuration not stated)
15 | 0.084 | CN(C)C(=O)N1N=C(c2cc(F)ccc2F)CC1c1ccccc1 (configuration not stated)
16 | > 50 | CN1N=C(c2ccccc2Cl)CC1c1cccc(O)c1 (configuration not stated)
17 | 0.094 | CC(=O)N1N=C(c2cc(F)ccc2F)CC1c1ccccc1 (configuration not stated)
18 | > 50 | COC(=O)N1N=C(c2ccccc2Cl)CC1c1cccc(O)c1 (configuration not stated)
19 | 1.8 | CS(=O)(=O)N1N=C(c2cc(F)ccc2F)CC1c1ccccc1 (configuration not stated)
20 | 1.2 | CCC(=O)N1N=C(c2ccccc2Cl)CC1c1cccc(O)c1 (configuration not stated)
21 | 6 | NCCCC(=O)N1N=C(c2ccccc2Cl)CC1c1cccc(O)c1 (configuration not stated)
22 | 37.6 | CC(=O)N1N=C(c2ccc(Cl)cc2Cl)CC1c1ccccc1 (configuration not stated)
23 | 23.3 | CC(=O)N1N=C(c2ccccc2Br)CC1c1ccccc1 (configuration not stated)
24 | 0.46 | CC(C)(C)C(=O)N1N=C(c2ccccc2Cl)CC1c1cccc(O)c1 (configuration not stated)
25 | 9.8 | CC(=O)N1N=C(c2cccc(Cl)c2)CC1c1ccccc1 (configuration not stated)
26 | 6.9 | CC(=O)N1N=C(c2ccccc2)CC1c1cccc(O)c1 (configuration not stated)
27 | 12.7 | CC(=O)N1N=C(c2cccc(F)c2F)CC1c1ccccc1 (configuration not stated)
28 | > 50 | COc1ccccc1C1=NN(C(C)=O)C(c2ccccc2)C1 (configuration not stated)
29 | > 5 | CC(=O)N1N=C(c2cc(F)cc(F)c2)CC1c1ccccc1 (configuration not stated)
30 | > 50 | CC(=O)N1N=C(c2ccccc2C(F)(F)F)CC1c1ccccc1 (configuration not stated)
31 | 10 | CCOC(=O)C1=C(C)NC(=S)N[C@H]1c1cccc(O)c1 [S-MENASTROL]

Row | Compound | IC50 [µM]
32 | CC(=O)N1N=C(c2ccccc2Cl)CC1c1cccc(O)c1 (configuration not stated) | 0.45
